In ChEMBL document CHEMBL4265973, “Broad-spectrum antibacterial amphiphilic aminoglycosides: A new focus on the structure of the lipophilic groups extends the series of active dialkyl neamines” (Eur J Med Chem, 2018):
Values after ≈ are worked out from the molar mass of the structure shown.

Assays:
[1] = system: Escherichia coli; assay: microbe, parasite or virus in culture; details: ATCC 25922
[2] = Cytotoxicity against mouse J774 cells assessed as cell viability at 30 uM after 24 hrs by MTT assay relative to control; type: cell-based; details: J774 cells, read-out: Activity
Outline: (§1)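 Murine J774 macrophages are exposed for 24 h to compound at 10 or 30 µM, then given 0.2 mg/mL MTT for 1 h. The reaction is stopped with DMSO and OD read at 570 nm; viability is metabolic activity as % of control. The number of independent experiments is given per value.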

[3] = system: Staphylococcus aureus; assay: Antibacterial activity against methicillin-resistant Staphylococcus aureus ATCC 33592 by microdilution assay; type: functional
Outline: (§2)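 Broth microdilution MIC per CLSI recommendations, fresh culture in cation-adjusted Mueller-Hinton broth, starting inoculum 10^6 cells.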

[4] = system: Pseudomonas aeruginosa; assay: Antibacterial activity against Pseudomonas aeruginosa FO3 harboring AAC6'-2A by microdilution assay; type: functional
Outline: as §2

[5] = system: Acinetobacter lwoffii; assay: Antibacterial activity against Acinetobacter lwoffii ATCC 17925 by microdilution assay; type: functional
Outline: (§3)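 Broth microdilution per CLSI recommendations, using a fresh culture in cation-adjusted Mueller-Hinton broth (CA-MHB) and a starting inoculum of 10^6 cells; the MIC is the value read.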

[6] = system: Escherichia coli; assay: Antibacterial activity against Escherichia coli PAZ505H8101 harboring AAC6'-1B by microdilution assay; type: functional
Outline: as §2

[7] = system: Staphylococcus aureus; assay: Antibacterial activity against Staphylococcus aureus ATCC 25923 by microdilution assay; type: functional
Outline: as §2

[8] = system: Pseudomonas aeruginosa; assay: Antibacterial activity against Pseudomonas aeruginosa ATCC 27853 by microdilution assay; type: functional
Outline: as §3

[9] = system: Escherichia coli; assay: Antibacterial activity against Escherichia coli L8058.1 harboring ANT2'-1A by microdilution assay; type: functional
Outline: as §2

[10] = system: Pseudomonas aeruginosa; assay: Antibacterial activity against Pseudomonas aeruginosa PA406 harboring triABC deletion mutant by microdilution assay; type: functional
Outline: as §2

[11] = system: Acinetobacter lwoffii; assay: Antibacterial activity against Acinetobacter lwoffii AI.88-483 harboring APH3'-6A by microdilution assay; type: functional
Outline: as §2

[12] = system: Staphylococcus aureus; assay: Antibacterial activity against Staphylococcus aureus SA-1 expressing NorA pump by microdilution assay
[13] = system: Klebsiella pneumoniae; assay: Antibacterial activity against Klebsiella pneumoniae 700603 by microdilution assay; type: functional
Outline: as §3

[14] = Cytotoxicity against mouse J774 cells assessed as cell viability at 10 uM after 24 hrs by MTT assay relative to control; type: cell-based; details: J774 cells, read-out: Activity
Outline: as §1

[15] = system: Pseudomonas aeruginosa; assay: Antibacterial activity against Pseudomonas aeruginosa PA22 harboring surexp MexXY by microdilution assay; type: functional
Outline: as §2

Row | Compound | MIC [1] [mg/L] | viability at 24 h, 30 µM [2] [%] | MIC [3] [mg/L] | MIC [4] [mg/L] | MIC [5] [mg/L] | MIC [6] [mg/L] | MIC [7] [mg/L] | MIC [8] [mg/L] | MIC [9] [mg/L] | MIC [10] [mg/L] | MIC [11] [mg/L] | MIC [12] [mg/L] | MIC [13] [mg/L] | viability at 24 h, 10 µM [14] [%] | MIC [15] [mg/L]
1 | CCCCCCCO[C@@H]1[C@@H](N)[C@@H](O[C@H]2[C@H](O)[C@@H](O)[C@H](N)C[C@@H]2N)O[C@H](CN)[C@H]1O | > 128 | 70.2 | > 128 | > 128 | 64 (≈ 152 µM) | > 128 | > 128 | > 128 | > 128 | > 128 | > 128 | > 128 | > 128 | 77.5 | > 128
2 | NCC[C@H](O)C(=O)N[C@@H]1C[C@H](N)[C@@H](O[C@H]2O[C@H](CN)[C@@H](O)[C@H](O)[C@H]2O)[C@H](O)[C@H]1O[C@H]1O[C@H](CO)[C@@H](O)[C@H](N)[C@H]1O [AMIKACIN] | 4 (≈ 6.83 µM) |  | 8 to 16 (≈ 13.7 to 27.3 µM) | 8 (≈ 13.7 µM) | < 0.25 | 64 (≈ 109 µM) | 4 (≈ 6.83 µM) | 2 to 4 (≈ 3.42 to 6.83 µM) | 8 (≈ 13.7 µM) | 1 (≈ 1.71 µM) | 128 (≈ 219 µM) | 2 (≈ 3.42 µM) | 1 (≈ 1.71 µM) |  | 8 (≈ 13.7 µM)
3 | CCCCCCCCCCCO[C@@H]1[C@@H](N)[C@@H](O[C@H]2[C@H](O)[C@@H](OCCCCCCCCCCC)[C@H](N)C[C@@H]2N)O[C@H](CN)[C@H]1O | 4 (≈ 6.34 µM) | 14.1 | 64 (≈ 101 µM) | 16 (≈ 25.4 µM) | 32 (≈ 50.7 µM) | 16 (≈ 25.4 µM) | 8 (≈ 12.7 µM) | 16 (≈ 25.4 µM) | 16 (≈ 25.4 µM) | 16 (≈ 25.4 µM) | 32 (≈ 50.7 µM) | 8 (≈ 12.7 µM) | 32 (≈ 50.7 µM) | 81.7 | 16 (≈ 25.4 µM)
4 | GENTAMICIN |  |  | 1 | > 128 | < 0.25 | 1 | 0.25 to 0.5 | 1 | 64 | < 0.25 | 2 |  | 4 to 8 |  | 4
5 | NC[C@H]1O[C@H](O[C@H]2[C@H](O)[C@@H](O)[C@H](N)C[C@@H]2N)[C@H](N)[C@@H](O)[C@@H]1O [NEAMINE] | 32 (≈ 99.3 µM) |  | > 128 | > 128 | 0.5 (≈ 1.55 µM) | > 128 | 16 to 32 (≈ 49.6 to 99.3 µM) | > 128 | 32 (≈ 99.3 µM) | 64 (≈ 199 µM) | > 128 | 8 (≈ 24.8 µM) | 32 (≈ 99.3 µM) |  | > 128
6 | CCCCCCCCO[C@@H]1[C@@H](N)[C@@H](O[C@H]2[C@H](O)[C@@H](OCCCCCCCC)[C@H](N)C[C@@H]2N)O[C@H](CN)[C@H]1O | 4 (≈ 7.32 µM) | 65.1 | 2 (≈ 3.66 µM) | 8 (≈ 14.6 µM) | 2 to 4 (≈ 3.66 to 7.32 µM) | 2 to 4 (≈ 3.66 to 7.32 µM) | 1 (≈ 1.83 µM) | 2 (≈ 3.66 µM) | 4 (≈ 7.32 µM) | 2 (≈ 3.66 µM) | 128 (≈ 234 µM) | 1 (≈ 1.83 µM) | 8 (≈ 14.6 µM) | 91.3 | 8 (≈ 14.6 µM)
7 | NC[C@H]1O[C@H](O[C@H]2[C@H](O)[C@@H](O[C@H]3O[C@H](CO)[C@@H](O)[C@H](N)[C@H]3O)[C@H](N)C[C@@H]2N)[C@H](N)C[C@@H]1O [TOBRAMYCIN] | 1 (≈ 2.14 µM) |  | 64 (≈ 137 µM) | 128 (≈ 274 µM) | < 0.25 | 32 (≈ 68.4 µM) | 0.25 to 0.5 (≈ 0.535 to 1.07 µM) | < 0.25 | 64 (≈ 137 µM) | < 0.25 | 0.5 to 1 (≈ 1.07 to 2.14 µM) | 0.5 (≈ 1.07 µM) | 4 to 8 (≈ 8.56 to 17.1 µM) |  | 0.5 (≈ 1.07 µM)
8 | CCCCCCCCCO[C@@H]1[C@@H](N)[C@@H](O[C@H]2[C@H](O)[C@@H](O)[C@H](N)C[C@@H]2N)O[C@H](CN)[C@H]1OCCCCCCCCC | 4 to 8 (≈ 6.96 to 13.9 µM) |  | 4 (≈ 6.96 µM) | 8 to 16 (≈ 13.9 to 27.8 µM) | 4 to 8 (≈ 6.96 to 13.9 µM) | 4 to 8 (≈ 6.96 to 13.9 µM) | 4 (≈ 6.96 µM) | 8 to 16 (≈ 13.9 to 27.8 µM) | 8 (≈ 13.9 µM) | 8 to 16 (≈ 13.9 to 27.8 µM) | 32 (≈ 55.7 µM) | 4 (≈ 6.96 µM) | 16 to 32 (≈ 27.8 to 55.7 µM) |  | 8 to 16 (≈ 13.9 to 27.8 µM)
